Data set [1] has as its target T1, Histamine H3 receptor (Homo sapiens, UniProt Q9Y5N1). In words: Antagonist activity at human histamine H3 receptor expressed in HEK293 cells assessed by forskolin induced cAMP response element activation after 5 hrs by luciferase reporter gene assay. The data set is classed as functional, cell-based. In general terms: Reporter assays use an easily measured gene product as a stand-in for the process of interest.

Data set [2] concerns the target T2, hERG (KCNH2) (Homo sapiens, UniProt Q12809). Description: Inhibition of human ERG expressed in HEK293 cells assessed as membrane depolarization at 100 nM by patch-clamp method. The data set is classed as cell-based. To be noted: HEK293 cells that express hERG. (In general: The patch-clamp technique gives a direct electrical read-out from membranes.)
For data set [3], the target named is T2, hERG (KCNH2). Description: Inhibition of human ERG expressed in HEK293 cells assessed as membrane depolarization at 3 uM by patch-clamp method. The data set is classed as cell-based. To be noted: HEK293 cells that express hERG.
Data set [4] is described as follows: Antioxidant activity assessed as ABTS free radical scavenging activity after 6 mins by spectrophotometry. The data set is classed as functional. A digest of the protocol: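 ABTS (7 mM in water) reacted with 2.45 mM potassium persulfate (final), held in dark at room temperature ≥18 h to form radical cation, then serially diluted. Antioxidant added, mixed by pipette bubbling; absorbance at 415 nm read 6 min after addition, equilibrated at 30 °C. Each treatment repeated three times; melatonin as comparator.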

Data set [5] has as its target Histamine H4 receptor (Homo sapiens) (UniProt Q9H3N8). In words: Antagonist activity at human histamine H4 receptor expressed in HEK293 cells assessed by forskolin induced cAMP response element activation after 5 hrs by luciferase reporter gene assay. The data set is classed as functional, cell-based. A digest of the protocol: (§1)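 Stable HEK-293 lines co-transfected with human H1, H2 or H4 receptor plus pCRE-Luc (G418 800 µg/mL selection), grown overnight to 90–95% confluence. Cells got 10 µM forskolin plus graded compound concentrations with 5 µM histamine in serum-free DMEM, 5 h at 37 °C. Read-out was firefly luciferase. Triplicate points, three separate experiments.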

Data set [6] concerns the target Histamine H2 receptor (Homo sapiens) (UniProt P25021). In words: Antagonist activity at human histamine H2 receptor expressed in HEK293 cells assessed by forskolin induced cAMP response element activation after 5 hrs by luciferase reporter gene assay. The data set is classed as functional, cell-based. A digest of the protocol:
as §1

Data set [7] deals with Histamine H1 receptor (Homo sapiens) (UniProt P35367). Description: Antagonist activity at human histamine H1 receptor expressed in HEK293 cells assessed by forskolin induced cAMP response element activation after 5 hrs by luciferase reporter gene assay. The data set is classed as functional, cell-based. Summed up:
as §1

Data set [8] addresses T1, Histamine H3 receptor. Description: Displacement of […] from human histamine H3 receptor expressed in HEK293 cells after 90 to 120 mins by liquid scintillation counting. Type of data set: cell-based.

The source of these data is ChEMBL document CHEMBL2417548, “Design and synthesis of novel 3-substituted-indole derivatives as selective H3 receptor antagonists and potent free radical scavengers” (Bioorg Med Chem, 2013).

Molecules are shown by their SMILES. pIC50, pKi: −log10 of the molar value. Calls of active or inactive are those of the source. The calls are words filed in the database; no cut-off is given here.

T2 sequence (Q12809 whole entry): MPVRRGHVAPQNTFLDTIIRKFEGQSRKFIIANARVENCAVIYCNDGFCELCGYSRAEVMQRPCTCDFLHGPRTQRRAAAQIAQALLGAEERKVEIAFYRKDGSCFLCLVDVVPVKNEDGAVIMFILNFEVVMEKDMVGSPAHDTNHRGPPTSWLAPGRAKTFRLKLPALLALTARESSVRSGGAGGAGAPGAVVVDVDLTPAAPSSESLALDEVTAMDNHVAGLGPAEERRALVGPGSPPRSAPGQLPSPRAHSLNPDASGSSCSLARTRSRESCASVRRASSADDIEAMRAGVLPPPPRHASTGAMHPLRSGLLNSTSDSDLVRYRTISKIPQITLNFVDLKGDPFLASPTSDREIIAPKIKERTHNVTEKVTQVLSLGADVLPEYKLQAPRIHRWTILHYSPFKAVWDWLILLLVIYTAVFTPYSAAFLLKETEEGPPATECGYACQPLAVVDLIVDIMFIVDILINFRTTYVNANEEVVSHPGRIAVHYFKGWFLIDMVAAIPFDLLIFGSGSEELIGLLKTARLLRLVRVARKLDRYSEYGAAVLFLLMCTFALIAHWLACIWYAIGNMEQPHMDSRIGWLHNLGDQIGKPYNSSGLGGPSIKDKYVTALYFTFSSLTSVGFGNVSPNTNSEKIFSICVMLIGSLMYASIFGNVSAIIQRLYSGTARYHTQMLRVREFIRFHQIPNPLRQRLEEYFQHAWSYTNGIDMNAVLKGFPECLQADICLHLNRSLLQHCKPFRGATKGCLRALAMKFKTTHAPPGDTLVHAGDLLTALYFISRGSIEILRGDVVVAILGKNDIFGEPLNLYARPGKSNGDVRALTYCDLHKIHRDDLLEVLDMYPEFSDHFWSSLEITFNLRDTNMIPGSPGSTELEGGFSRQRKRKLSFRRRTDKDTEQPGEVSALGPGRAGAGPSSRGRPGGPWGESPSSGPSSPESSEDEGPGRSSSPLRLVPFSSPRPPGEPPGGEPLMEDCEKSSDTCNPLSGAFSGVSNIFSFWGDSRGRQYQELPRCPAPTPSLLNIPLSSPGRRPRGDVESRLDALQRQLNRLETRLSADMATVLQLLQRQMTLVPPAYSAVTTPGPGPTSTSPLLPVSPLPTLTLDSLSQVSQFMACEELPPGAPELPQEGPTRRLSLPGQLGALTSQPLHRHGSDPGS
T1 sequence (Q9Y5N1 whole entry): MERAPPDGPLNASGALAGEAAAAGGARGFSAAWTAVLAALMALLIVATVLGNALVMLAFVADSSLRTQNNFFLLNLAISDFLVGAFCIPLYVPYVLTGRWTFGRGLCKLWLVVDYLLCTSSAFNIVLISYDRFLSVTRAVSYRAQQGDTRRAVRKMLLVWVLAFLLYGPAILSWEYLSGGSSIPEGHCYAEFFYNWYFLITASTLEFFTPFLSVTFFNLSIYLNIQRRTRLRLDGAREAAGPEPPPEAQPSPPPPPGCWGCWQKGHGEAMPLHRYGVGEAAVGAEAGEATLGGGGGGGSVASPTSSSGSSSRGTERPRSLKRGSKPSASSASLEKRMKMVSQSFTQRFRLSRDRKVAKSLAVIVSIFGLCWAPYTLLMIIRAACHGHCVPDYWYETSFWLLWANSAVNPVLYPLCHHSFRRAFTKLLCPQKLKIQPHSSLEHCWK
Sequence of Histamine H1 receptor (Homo sapiens) (P35367 whole entry): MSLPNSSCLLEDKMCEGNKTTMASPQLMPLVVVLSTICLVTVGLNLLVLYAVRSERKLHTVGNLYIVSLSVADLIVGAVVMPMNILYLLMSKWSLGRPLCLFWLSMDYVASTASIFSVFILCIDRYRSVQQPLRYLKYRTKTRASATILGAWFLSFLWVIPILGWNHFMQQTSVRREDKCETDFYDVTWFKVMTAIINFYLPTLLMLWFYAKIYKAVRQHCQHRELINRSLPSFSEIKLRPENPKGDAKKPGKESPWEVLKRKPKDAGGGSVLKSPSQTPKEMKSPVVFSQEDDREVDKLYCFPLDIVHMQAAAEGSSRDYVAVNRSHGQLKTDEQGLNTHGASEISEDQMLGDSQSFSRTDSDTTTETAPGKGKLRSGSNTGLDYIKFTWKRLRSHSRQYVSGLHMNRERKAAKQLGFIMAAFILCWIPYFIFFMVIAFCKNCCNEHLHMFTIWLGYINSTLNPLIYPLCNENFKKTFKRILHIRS
Sequence of Histamine H2 receptor (Homo sapiens) (P25021 whole entry): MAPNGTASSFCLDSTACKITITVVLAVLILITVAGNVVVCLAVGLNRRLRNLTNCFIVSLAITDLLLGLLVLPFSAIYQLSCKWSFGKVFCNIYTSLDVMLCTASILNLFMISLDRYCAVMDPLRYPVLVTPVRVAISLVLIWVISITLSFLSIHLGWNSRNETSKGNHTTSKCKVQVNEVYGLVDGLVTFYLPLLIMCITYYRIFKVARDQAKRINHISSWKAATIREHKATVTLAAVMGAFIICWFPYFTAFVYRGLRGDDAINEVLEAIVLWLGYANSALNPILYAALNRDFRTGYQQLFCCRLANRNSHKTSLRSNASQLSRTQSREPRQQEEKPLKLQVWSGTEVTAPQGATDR
Sequence of Histamine H4 receptor (Homo sapiens) (Q9H3N8 whole entry): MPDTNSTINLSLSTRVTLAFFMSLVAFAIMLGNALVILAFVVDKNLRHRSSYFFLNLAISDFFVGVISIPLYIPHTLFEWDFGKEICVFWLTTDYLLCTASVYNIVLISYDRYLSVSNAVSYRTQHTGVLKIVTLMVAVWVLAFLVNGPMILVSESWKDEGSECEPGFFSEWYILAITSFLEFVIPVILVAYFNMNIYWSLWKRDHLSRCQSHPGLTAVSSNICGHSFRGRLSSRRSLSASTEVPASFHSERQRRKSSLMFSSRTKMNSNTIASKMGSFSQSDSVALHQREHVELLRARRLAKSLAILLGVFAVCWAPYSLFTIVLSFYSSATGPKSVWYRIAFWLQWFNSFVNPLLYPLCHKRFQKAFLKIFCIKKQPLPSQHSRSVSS

One may read the pIC50 as the negative decadic logarithm of the IC50, by convention in mol/L. Compound `CCN(CC)Cc1ccc(NC(=O)Cc2c[nH]c3ccccc23)cc1` had a pIC50 on Histamine H3 receptor [1] of 5.46.

In turn, `O=C(CCc1c[nH]c2ccccc12)Nc1ccc(CN2CCCC2)cc1` gave a negative-log IC50 (pIC50) against Histamine H3 receptor [1] of under 5.00.

Broadly, the inhibition is the share of the control response that was lost under treatment. With `COc1cc(N)c(Cl)cc1C(=O)NC1CCN(CCCOc2ccc(F)cc2)CC1OC` (stereo not drawn) [CISAPRIDE], the inhibition at 0.1 µM at hERG (KCNH2) [2] was found to be 89%.

The compound `CCN(CC)Cc1ccc(NCCc2c[nH]c3ccccc23)cc1` showed a negative logarithm of the IC50 (pIC50) on Histamine H3 receptor [1] of 6.54.

Turning to `O=C(Cc1c[nH]c2ccccc12)Nc1ccc(CN2CCOCC2)cc1`, the inhibition at 3 µM on hERG (KCNH2) [3] was 6%. Also, the values for the negative-log IC50 (pIC50) (in data set [4]; on Histamine H3 receptor [1]) were 5.33 and 5.66, respectively.

For `O=C(CCc1c[nH]c2ccccc12)Oc1ccc(CN2CCOCC2)cc1`, at Histamine H3 receptor [1], the pIC50 is under 5.00.

Regarding `O=C(Nc1ccc(CN2CCCCC2)cc1)c1c[nH]c2ccccc12`, the pIC50 at Histamine H3 receptor [1] is 5.92.

Compound `CCN(CC)Cc1ccc(OC(=O)CCc2c[nH]c3ccccc23)cc1` gave a pIC50 on Histamine H3 receptor [1] of under 5.00.

Turning to `O=C(Oc1ccc(CN2CCCCC2)cc1)c1c[nH]c2ccccc12`, at Histamine H3 receptor [1], the negative-log IC50 (pIC50) is 5.69.

As to `c1ccc2c(CCCNc3ccc(CN4CCOCC4)cc3)c[nH]c2c1`, the pIC50 at Histamine H3 receptor [1] is 6.31.

Compound `CCN(CC)Cc1ccc(NC(=O)CCc2c[nH]c3ccccc23)cc1` showed a pIC50 against Histamine H3 receptor [1] of under 5.00.

In the case of `O=C(CCc1c[nH]c2ccccc12)Nc1ccc(CN2CCOCC2)cc1`, the pIC50 on Histamine H3 receptor [1] was under 5.00.

For `O=C(Cc1c[nH]c2ccccc12)Oc1ccc(CN2CCCCC2)cc1`, the pIC50 at Histamine H3 receptor [1] was 5.98.

On Histamine H3 receptor [1], `O=C(CCc1c[nH]c2ccccc12)Oc1ccc(CN2CCCCC2)cc1` showed a pIC50 of under 5.00.

For the compound `c1ccc2c(CCNc3ccc(CN4CCCC4)cc3)c[nH]c2c1`, the inhibition at 3 µM on hERG (KCNH2) [3] was 73%. The pIC50 against Histamine H3 receptor [1] is 6.74.

For orientation: pKi means the Ki on a negative log10 scale, so that one unit is a factor of ten. As to `c1ccc2c(CCNc3ccc(CN4CCOCC4)cc3)c[nH]c2c1`, the result in data set [5], in data set [6] and in data set [7] was inactive. Besides, at Histamine H3 receptor [8], the pKi is 8.37. Further, the inhibition at 3 µM at hERG (KCNH2) [3] worked out at 54%. The pIC50 is 5.52 in data set [4] and 7.31 on Histamine H3 receptor [1].

`COc1ccc2[nH]cc(CCNC(C)=O)c2c1` [MELATONIN]: the pIC50 in data set [4] was 5.72.

As to `O=C(Cc1c[nH]c2ccccc12)Nc1ccc(CN2CCCC2)cc1`, the pIC50 against Histamine H3 receptor [1] was 5.86.

`O=C(CCc1c[nH]c2ccccc12)Oc1ccc(CN2CCCC2)cc1` had a pIC50 at Histamine H3 receptor [1] of under 5.00.

In the case of `c1ccc2c(CNc3ccc(CN4CCCCC4)cc3)c[nH]c2c1`, the pIC50 at Histamine H3 receptor [1] was 6.27.

For `O=C(Cc1c[nH]c2ccccc12)Oc1ccc(CN2CCOCC2)cc1`, the inhibition at 3 µM at hERG (KCNH2) [3] was 12%. Besides, the pIC50 in data set [4] was 5.27; on Histamine H3 receptor [1] it was 6.10.

Turning to `O=C(CCc1c[nH]c2ccccc12)Nc1ccc(CN2CCCCC2)cc1`, at Histamine H3 receptor [1], the pIC50 was under 5.00.

Consider `c1ccc2c(CCNc3ccc(CN4CCCCC4)cc3)c[nH]c2c1`, for which the inhibition at 3 µM on hERG (KCNH2) [3] turned out to be 87%. Also, at Histamine H3 receptor [1], the pIC50 is 7.10.

With `CCN(CC)Cc1ccc(OC(=O)Cc2c[nH]c3ccccc23)cc1`, the pIC50 on Histamine H3 receptor [1] is 5.34.

`O=C(Cc1c[nH]c2ccccc12)Nc1ccc(CN2CCCCC2)cc1`: the pIC50 against Histamine H3 receptor [1] was 5.55.

On Histamine H3 receptor [1], `O=C(Cc1c[nH]c2ccccc12)Oc1ccc(CN2CCCC2)cc1` gave a pIC50 of 5.61.
